A short description of series [1]: Protein binding in human plasma. Conditions: read-out: PPB; call rule not given here. The format is ADME, cell-free.
Series [2] can be described thus: Ratio of drug level in Sprague-Dawley rat brain to plasma at 3 mg/kg, iv administered as 10 mins infusion by LC-MS/MS analysis. The format is ADME, organism-based. The following applies: brain and plasma, read-out: BPR.
Series [3] has as its target T1, Voltage-gated inwardly rectifying potassium channel KCNH2 (Homo sapiens, UniProt Q12809). The experiment in a line: Inhibition of human ERG expressed in HEK293 cells by patch clamp method. Type of series: cell-based.
Series [4] in a line: Protein binding in rat plasma. The format is ADME, cell-free. The following applies: read-out: PPB.
Series [5] concerns the target T2, Potassium voltage-gated channel subfamily A member 5 (Homo sapiens, UniProt P22460). The following applies: at 0.3 µM.
Series [6] can be described thus: Solubility of the compound in ethanol/propylene glycol/PEG-400. Type of series: physicochemical.
Series [7] can be described thus: Stability in human liver microsomes assessed as compound remaining in presence of NADPH after 10 mins. The format is ADME, microsome. Conditions: read-out: Stability.
Series [8] deals with T2, Potassium voltage-gated channel subfamily A member 5. The experiment in a line: Inhibition of recombinant human Kv1.5 expressed in mouse L929 cells by patch clamp assay. Type of series: cell-based. The gist of the method: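 Whole-cell patch clamp of IKur current in mouse L-929 cells transfected with human KV1.5 and stably expressing the channel.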
Series [9] concerns the target T1, Voltage-gated inwardly rectifying potassium channel KCNH2. Nature of the series: Inhibition of human ERG expressed in HEK293 cells by flux assay.
Series [10] addresses T3, hERG (KCNH2) (Homo sapiens, UniProt Q12809). Nature of the series: Inhibition of human ERG expressed in HEK293 cells at 10 uM by patch clamp method relative to control. The format is cell-based. Conditions: HEK293 cells expressing human ERG. In general terms: The patch-clamp technique gives a direct electrical read-out from membranes.
In series [11] the target is T3, hERG (KCNH2). Nature of the series: Inhibition of human ERG expressed in HEK293 cells at 1 uM by patch clamp method relative to control. Type of series: cell-based. Conditions: HEK293 cells expressing human ERG.
The nature of series [12]: Prodrug conversion in monkey famotidine model assessed as 5-[5-phenyl-4-(pyridin-2-ylmethylamino)-quinazolin-2-yl]pyridine-3-sulfonamide formation in intestinal brush border. The format is ADME, Macaca mulatta. The following applies: rhesus monkey, in vivo.
For another series, the system named is Plasma. Nature of the series: Drug uptake in monkey famotidine model plasma. The format is ADME, cell-free, Macaca mulatta. The following applies: rhesus monkey.
Series [13] can be described thus: Solubility of the compound in pH 1 to 8 solution using crystalline form. The format is physicochemical.

T2 sequence (P22460 whole entry): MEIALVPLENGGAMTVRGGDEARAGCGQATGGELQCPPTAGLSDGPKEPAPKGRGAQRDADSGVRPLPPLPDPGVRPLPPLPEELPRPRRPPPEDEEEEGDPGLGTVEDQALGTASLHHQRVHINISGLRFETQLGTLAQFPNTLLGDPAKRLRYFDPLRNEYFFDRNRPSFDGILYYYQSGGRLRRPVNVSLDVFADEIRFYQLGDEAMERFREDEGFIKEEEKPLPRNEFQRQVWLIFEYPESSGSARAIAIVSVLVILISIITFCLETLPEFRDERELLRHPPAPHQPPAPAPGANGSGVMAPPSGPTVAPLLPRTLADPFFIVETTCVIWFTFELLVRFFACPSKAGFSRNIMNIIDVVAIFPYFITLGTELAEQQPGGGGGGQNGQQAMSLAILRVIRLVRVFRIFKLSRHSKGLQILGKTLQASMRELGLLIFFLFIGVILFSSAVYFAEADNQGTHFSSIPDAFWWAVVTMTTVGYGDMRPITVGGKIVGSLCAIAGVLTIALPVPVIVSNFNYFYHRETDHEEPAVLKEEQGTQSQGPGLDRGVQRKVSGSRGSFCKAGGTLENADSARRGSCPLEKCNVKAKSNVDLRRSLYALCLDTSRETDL
T1 sequence (Q12809 whole entry): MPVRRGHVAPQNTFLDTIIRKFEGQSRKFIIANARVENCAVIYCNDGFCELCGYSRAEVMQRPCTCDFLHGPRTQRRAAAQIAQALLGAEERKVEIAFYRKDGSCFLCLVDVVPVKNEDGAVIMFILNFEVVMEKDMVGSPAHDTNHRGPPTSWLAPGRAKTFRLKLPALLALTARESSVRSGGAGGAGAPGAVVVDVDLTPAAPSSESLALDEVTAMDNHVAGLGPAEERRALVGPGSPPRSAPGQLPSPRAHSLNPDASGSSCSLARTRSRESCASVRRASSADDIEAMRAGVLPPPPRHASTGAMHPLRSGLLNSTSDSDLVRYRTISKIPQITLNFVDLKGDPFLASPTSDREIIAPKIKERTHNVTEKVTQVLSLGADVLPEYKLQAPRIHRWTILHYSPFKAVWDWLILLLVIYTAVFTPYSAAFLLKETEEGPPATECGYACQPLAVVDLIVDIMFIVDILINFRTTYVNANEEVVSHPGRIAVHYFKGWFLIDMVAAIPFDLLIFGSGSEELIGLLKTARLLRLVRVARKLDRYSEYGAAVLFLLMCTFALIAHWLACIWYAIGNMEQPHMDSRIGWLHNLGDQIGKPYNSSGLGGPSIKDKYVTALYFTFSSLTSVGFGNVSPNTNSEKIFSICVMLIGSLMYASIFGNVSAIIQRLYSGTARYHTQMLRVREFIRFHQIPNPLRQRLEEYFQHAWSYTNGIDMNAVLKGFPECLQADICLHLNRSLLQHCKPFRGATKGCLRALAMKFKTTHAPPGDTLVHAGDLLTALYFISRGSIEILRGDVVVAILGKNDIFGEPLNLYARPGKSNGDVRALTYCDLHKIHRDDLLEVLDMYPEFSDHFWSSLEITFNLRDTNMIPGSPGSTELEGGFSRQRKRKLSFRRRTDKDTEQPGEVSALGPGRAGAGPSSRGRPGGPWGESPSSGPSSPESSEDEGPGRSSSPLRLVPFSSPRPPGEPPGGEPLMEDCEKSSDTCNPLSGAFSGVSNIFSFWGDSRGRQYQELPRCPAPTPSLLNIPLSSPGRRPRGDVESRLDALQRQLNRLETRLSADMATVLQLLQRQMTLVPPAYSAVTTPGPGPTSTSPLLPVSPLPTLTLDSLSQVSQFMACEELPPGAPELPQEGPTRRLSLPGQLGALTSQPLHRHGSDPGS
T3 sequence (Q12809 whole entry): as above

As usually defined, the IC50 is the concentration that gives 50% inhibition. For orientation: inhibition means the percentage by which the read-out fell short of the control. In the case of `Nc1ncc(-c2nc(NCc3ccccn3)c3c(-c4ccccc4)cccc3n2)cn1`, the fraction unbound in series [1] and in series [4] was under 0.005 in each case. The Kp at 10 min in series [2] is 3. Also, inhibition in series [3] was half-maximal at 80000 nM (IC50). For the same molecule, the inhibition in [5] is 95%.
On to `NC(=O)Nc1cncc(-c2nc(NCc3ccccn3)c3c(-c4ccccc4)cccc3n2)c1`, for which the fraction unbound in [1] and in [4] was under 0.005 in each case. In series [6], the solubility entry is reported as “Insoluble”. The Kp at 10 min in [2] stood at 0.04. This molecule had an inhibition in series [5] of 91%.
As for `NS(=O)(=O)c1ccc(CCNc2nc(Cl)nc3cccc(-c4ccccc4)c23)cc1`, the Kp at 10 min in [2] was 0.6. For the same molecule, the inhibition in series [5] came to 73%. The remaining at 10 min in series [7] is 68%.
For `CC(=O)Nc1cncc(-c2nc(NCc3ccccn3)c3c(-c4ccccc4)cccc3n2)c1`, the fraction unbound in [1] and in [4] was under 0.005 each time. Also, in series [2], the Kp at 10 min is 0.08. Also, the IC50 in series [3] amounted to 2000 nM; in series [8], 100 nM.
In the case of `N#Cc1ncc(-c2nc(NCc3ccccn3)c3c(-c4ccccc4)cccc3n2)cn1`, the Kp at 10 min in [2] amounted to 3. Besides, in series [5], the inhibition was found to be 64%.
Consider `NS(=O)(=O)c1ccc(-c2nc(NCc3ccccn3)c3c(-c4ccccc4)cccc3n2)cn1`, for which the fraction unbound in [1] and in [4] was under 0.005 throughout. Further, the Kp at 10 min in series [2] is 0.4. Further, the inhibition in [5] came to 92%.
On to `NC(=O)c1ccc(-c2cccc3nc(-c4cncnc4)nc(NCc4ccccn4)c23)cc1`, for which the fraction unbound in [1] and in series [4] was under 0.01 each time. The Kp at 10 min in series [2] is 0.2. The molecule further came in with an IC50 in series [3] of 1300 nM.
As to `CC(=O)Nc1ccc(-c2nc(NCc3ccccn3)c3c(-c4ccccc4)cccc3n2)cn1`, the fraction unbound in series [1] and in series [4] was under 0.005 each time. Also, the Kp at 10 min in series [2] amounted to 2. Moreover, the inhibition in series [5] came to 80%.
In turn, `NS(=O)(=O)c1ccc(CCNc2nc(-c3cncnc3)nc3cccc(-c4ccccc4)c23)cc1` yielded an IC50 in series [9] of 5600 nM. This molecule registered an inhibition in series [5] of 15%.
Consider `c1ccc(CNc2nc(-c3cncnc3)nc3cccc(-c4cccc(N5CCOCC5)c4)c23)nc1`, for which the Kp at 10 min in [2] stood at 0.3. In [5], this molecule yielded an inhibition of 50%.
`NS(=O)(=O)c1cccc(-c2nc(NCc3ccccn3)c3c(-c4ccccc4)cccc3n2)n1` showed an inhibition in [5] of 87%.
For `NS(=O)(=O)c1ccncc1-c1nc(NCc2ccccn2)c2c(-c3ccccc3)cccc2n1`, the inhibition in series [5] came out at 48%.
`CS(=O)(=O)Nc1cncc(-c2nc(NCc3ccccn3)c3c(-c4ccccc4)cccc3n2)c1`: the fraction unbound in series [1] and in series [4] was under 0.005 each time. Also, in [2], the Kp at 10 min is 0.07. Further, the inhibition at 10 µM at hERG (KCNH2) [10] is 94%. The inhibition in series [5] is 87%.
With `CN(C)c1ccc(-c2cccc3nc(-c4cncnc4)nc(NCc4ccccn4)c23)cc1`, the IC50 in series [8] is 330 nM; in series [9], over 80000 nM. Further, the remaining at 10 min in series [7] is under 3%.
In the case of `O=c1ccc(-c2nc(NCc3ccccn3)c3c(-c4ccccc4)cccc3n2)c[nH]1`, in [2], the Kp at 10 min was determined as 1. The IC50 in series [3] worked out at 500 nM.
In the case of `COc1ncc(-c2nc(NCc3ccccn3)c3c(-c4ccccc4)cccc3n2)cn1`, in series [2], the Kp at 10 min was found to be 2.5.
As to `O=S(=O)(c1cccc(Nc2nc(Cl)nc3cccc(-c4ccccc4)c23)c1)N1CCOCC1`, the Kp at 10 min in [2] came to 3. Also, in series [8], the IC50 was 210 nM.
As for `O=C(NCC(F)(F)F)c1ccc(-c2cccc3nc(-c4cncnc4)nc(NCc4ccccn4)c23)cc1`, the fraction unbound in [1] and in [4] was under 0.005 throughout. Moreover, in series [2], the Kp at 10 min was 0.3. The molecule further registered an IC50 in series [3] of 4900 nM. The molecule also showed an inhibition in series [5] of 2%.
Turning to `NC(=O)Nc1ccc(-c2nc(NCc3ccccn3)c3c(-c4ccccc4)cccc3n2)cn1`, the fraction unbound in [1] and in [4] was under 0.005 each time. The Kp at 10 min in [2] came out at 1. The molecule further yielded an inhibition in series [5] of 79%.
Regarding `NC(=O)c1ccc(-c2nc(NCc3ccccn3)c3c(-c4ccccc4)cccc3n2)cn1`, the fraction unbound in [1] and in series [4] was under 0.01 each time. In addition, the Kp at 10 min in series [2] turned out to be 3. Also, the IC50 in series [3] is 4600 nM; in series [8] it was 100 nM.
`O=S(=O)(c1cccc(Nc2nc(-c3cncnc3)nc3cccc(-c4ccccc4)c23)c1)N1CCOCC1`: the fraction unbound in series [1] and in series [4] was under 0.005 throughout. For the same molecule, the Kp at 10 min in series [2] was found to be 2.4. Moreover, in series [8], the 50% inhibitory concentration (IC50) worked out at 80 nM.
Take `NC(=O)c1cncc(-c2nc(NCc3ccccn3)c3c(-c4ccccc4)cccc3n2)c1`: the fraction unbound in series [1] and in series [4] was under 0.005 in each case. For the same molecule, the Kp at 10 min in series [2] was 0.3. For the same molecule, the inhibition at 1 µM on hERG (KCNH2) [11] worked out at 26%. Further, in series [5], the inhibition was determined as 89%.
For the molecule `c1ccc(-c2cccc3nc(-c4cncnc4)nc(NCc4ccccn4)c23)cc1`, in series [2], the Kp at 10 min was 2.8.
On to `O=P(O)(O)NS(=O)(=O)c1cncc(-c2nc(NCc3ccccn3)c3c(-c4ccccc4)cccc3n2)c1`, for which, in series [12], the Drug metabolism entry is given as “Metabolite_Detected”. In the series with Plasma, the Drug uptake result was “Not Active”. In addition, the solubility result in [13] is “Soluble”.
Take `NS(=O)(=O)Nc1cncc(-c2nc(NCc3ccccn3)c3c(-c4ccccc4)cccc3n2)c1`: the fraction unbound in series [1] and in series [4] was under 0.005 in each case. In addition, the solubility result in [6] is given as “Insoluble”. In addition, the Kp at 10 min in series [2] is 0.04. It took 800 nM to reach half-maximal inhibition in [3] (IC50). The molecule further yielded an inhibition in [5] of 99%.
